23 compounds from ChEMBL document CHEMBL1156561, “Discovery of piperidine carboxamide TRPV1 antagonists” (Bioorg Med Chem Lett, 2008) can be followed below.

pIC50, pKi: −log10 of the molar value. Active and inactive are the calls of the source. No cut-off for these calls is given here. Bounds are passed on as bounds.

The nature of series [1]: Metabolic stability in rat liver microsomes assessed as half life. Format: ADME, Microsome.
In series [2] the target is T1, Transient receptor potential cation channel subfamily V member 1 (Homo sapiens, UniProt Q8NER1). The series is described as follows: Displacement of [3H]RTX from human TRPV1 receptor expressed in HEK293 cell membrane. Type of series: cell membranes.
Series [3] is described as follows: Metabolic stability in human liver microsomes assessed as half life. Format: ADME, Microsome.
For series [4], the target named is T1, Transient receptor potential cation channel subfamily V member 1. The series is described as follows: Antagonist activity at human TRPV1 receptor assessed as inhibition of capsaicin-induced calcium flux by FLIPR. Type of series: functional. Summed up:
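Capsaicin-evoked Ca2+ flux in cells expressing TRPV1, read on a FLIPR with a Ca2+-sensitive fluorescent dye. Antagonism was taken as inhibition of the capsaicin response.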

Series [5] shares this target. The series is described as follows: Antagonist activity at human TRPV1 receptor assessed as inhibition of capsaicin-induced calcium flux at 1 uM by FLIPR. Type of series: functional.
The nature of series [6]: Apparent permeability from apical to basolateral side of human Caco-2 cells. Format: ADME, cell-based.
The next series addresses Cytochrome P450 3A4 (Homo sapiens, UniProt P08684). The series is described as follows: Inhibition of recombinant CYP3A4. Type of series: ADME.
In another series the test system is Caco-2. Briefly: Ratio of permeability from basolateral to apical over apical to basolateral side of human Caco-2 cells.
The next series addresses Cytochrome P450 2D6 (Homo sapiens, UniProt P10635). The series is described as follows: Inhibition of recombinant CYP2D6. Format: ADME.

T1 sequence (Q8NER1 whole entry): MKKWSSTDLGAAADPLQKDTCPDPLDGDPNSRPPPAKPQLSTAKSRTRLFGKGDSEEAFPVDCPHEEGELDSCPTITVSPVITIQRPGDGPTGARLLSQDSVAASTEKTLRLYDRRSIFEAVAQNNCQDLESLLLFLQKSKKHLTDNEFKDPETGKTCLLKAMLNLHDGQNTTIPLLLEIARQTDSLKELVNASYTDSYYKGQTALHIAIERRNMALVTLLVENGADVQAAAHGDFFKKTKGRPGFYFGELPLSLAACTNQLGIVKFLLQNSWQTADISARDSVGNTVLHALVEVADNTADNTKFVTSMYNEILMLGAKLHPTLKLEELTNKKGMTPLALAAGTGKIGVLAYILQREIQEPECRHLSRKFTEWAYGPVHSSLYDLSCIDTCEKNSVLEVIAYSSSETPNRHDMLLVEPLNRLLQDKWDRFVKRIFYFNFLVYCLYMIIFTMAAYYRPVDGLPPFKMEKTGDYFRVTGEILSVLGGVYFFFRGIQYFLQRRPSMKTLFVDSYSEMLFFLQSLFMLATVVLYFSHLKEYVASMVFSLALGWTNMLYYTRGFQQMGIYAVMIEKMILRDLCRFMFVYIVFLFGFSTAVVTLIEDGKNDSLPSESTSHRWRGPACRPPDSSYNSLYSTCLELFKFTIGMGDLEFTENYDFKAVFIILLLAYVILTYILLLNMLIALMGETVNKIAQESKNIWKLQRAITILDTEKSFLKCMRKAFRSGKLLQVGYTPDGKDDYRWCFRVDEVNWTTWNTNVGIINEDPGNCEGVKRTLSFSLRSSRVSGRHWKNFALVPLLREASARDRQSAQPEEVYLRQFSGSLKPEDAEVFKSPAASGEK
Chain of Cytochrome P450 2D6 (P10635 whole entry): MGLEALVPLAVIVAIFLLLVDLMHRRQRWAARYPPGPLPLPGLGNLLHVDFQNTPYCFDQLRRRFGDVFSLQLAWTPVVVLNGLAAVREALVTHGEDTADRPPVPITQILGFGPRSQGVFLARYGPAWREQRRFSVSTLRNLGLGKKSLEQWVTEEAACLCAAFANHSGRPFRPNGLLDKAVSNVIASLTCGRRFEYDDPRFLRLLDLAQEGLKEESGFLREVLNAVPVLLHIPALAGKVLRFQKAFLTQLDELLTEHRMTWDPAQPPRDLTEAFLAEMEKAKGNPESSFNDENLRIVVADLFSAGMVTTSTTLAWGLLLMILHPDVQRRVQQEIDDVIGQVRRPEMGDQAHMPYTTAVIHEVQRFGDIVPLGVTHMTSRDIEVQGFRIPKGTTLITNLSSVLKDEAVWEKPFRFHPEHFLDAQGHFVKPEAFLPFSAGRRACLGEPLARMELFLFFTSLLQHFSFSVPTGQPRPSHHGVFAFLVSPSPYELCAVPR
Chain of Cytochrome P450 3A4 (P08684 whole entry): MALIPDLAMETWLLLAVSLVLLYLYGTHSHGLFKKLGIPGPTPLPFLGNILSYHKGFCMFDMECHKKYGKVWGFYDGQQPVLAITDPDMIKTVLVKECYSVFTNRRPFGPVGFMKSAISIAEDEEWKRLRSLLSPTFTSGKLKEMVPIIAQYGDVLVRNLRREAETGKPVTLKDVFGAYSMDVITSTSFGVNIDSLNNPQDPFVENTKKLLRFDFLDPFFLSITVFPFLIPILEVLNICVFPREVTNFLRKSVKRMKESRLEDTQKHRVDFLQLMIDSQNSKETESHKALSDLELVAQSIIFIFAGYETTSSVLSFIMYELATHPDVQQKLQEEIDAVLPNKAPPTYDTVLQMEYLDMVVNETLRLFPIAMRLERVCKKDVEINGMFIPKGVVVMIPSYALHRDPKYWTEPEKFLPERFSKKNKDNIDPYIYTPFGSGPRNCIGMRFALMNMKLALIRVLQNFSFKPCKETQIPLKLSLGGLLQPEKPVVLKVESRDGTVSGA

In the case of `O=C1COc2ccc(NC(=O)C3CCN(c4cccc(Cl)c4)CC3)cc2N1`, the half-life in series [1] was found to be 4.4 min; in series [3], 27.7 min. Also, the pKi in series [2] is 7.01.

Consider `O=C1COc2ccc(NC(=O)C3CCN(c4cc(F)cc(F)c4)CC3)cc2N1`, for which the results for the half-life in series [1] and in series [3] were 19.4 min and 81.7 min, respectively.

Consider `CC1(C(=O)O)Oc2ccc(NC(=O)C3CCN(c4cc(F)c(F)c(F)c4)CC3)cc2NC1=O` (stereo not drawn), for which the result in series [4] was inactive.

With `CC(C)c1ccccc1N1CCC(C(=O)Nc2ccc3c(c2)NC(=O)CO3)CC1`, the half-life in series [1] was found to be 9 min; in series [3], 11.4 min.

As for `COC(=O)CC1Oc2ccc(NC(=O)C3CCN(c4cc(F)c(F)c(F)c4)CC3)cc2NC1=O` (stereo not drawn), in series [4], the pIC50 was 6.05.

On to `Cc1c(Cl)cccc1N1CCC(C(=O)Nc2ccc3c(c2)NC(=O)CO3)CC1`, for which the pKi in series [2] is 7.00.

Regarding `O=C1COc2ccc(NC(=O)C3CCN(c4cccc(C(F)(F)F)c4)CC3)cc2N1`, the half-life stood at 2.8 min in series [1] and 17.3 min in series [3]. In [4], the pIC50 is 6.74.

Consider `O=C1COc2cccc(NC(=O)C3CCN(c4cc(F)c(F)c(F)c4)CC3)c2N1`, for which the inhibition in series [5] came out at 9%.

`Cc1cccc(N2CCC(C(=O)Nc3ccc4c(c3)NC(=O)CO4)CC2)c1C`: the figures for the half-life in series [1] and in series [3] were 6.5 min and more than 60 min, respectively. The pKi in series [2] is 7.55.

On to `O=C1COc2c(cccc2NC(=O)C2CCN(c3cc(F)c(F)c(F)c3)CC2)N1`, for which, in [4], the result was inactive.

Take `CN1C(=O)COc2ccc(NC(=O)C3CCN(c4cc(F)c(F)c(F)c4)CC3)cc21`: the outcome in [4] was inactive.

Take `O=C(Nc1ccc2c(c1)NC(=O)C(CCO)O2)C1CCN(c2cc(F)c(F)c(F)c2)CC1` (stereo not drawn): the Papp A→B in series [6] was 1.5 ×10⁻⁶ cm/s. Besides, the results for the pIC50 (on Cytochrome P450 3A4; in [4]; on Cytochrome P450 2D6) were 5.43, 8.30 and less than 5.00, respectively. For the same compound, the values for the half-life in series [1] and in series [3] were 79 min and 55 min, respectively. In the series with Caco-2, the Ratio came to 10.6.

Regarding `CCOC(=O)C1Oc2ccc(NC(=O)C3CCN(c4cc(F)c(F)c(F)c4)CC3)cc2NC1=O` (stereo not drawn), in series [4], the result was inactive.

On to `O=C(Nc1ccc2c(c1)NC(=O)C(C(=O)O)O2)C1CCN(c2cc(F)c(F)c(F)c2)CC1` (stereo not drawn), for which the result in series [4] was inactive.

For the compound `CC(=O)N1CCc2cc(NC(=O)C3CCN(c4cccc(C(F)(F)F)c4)CC3)ccc21`, the pIC50 in series [4] is less than 5.05.

Consider `O=C1COc2ccc(NC(=O)C3CCN(c4cccc(F)c4Br)CC3)cc2N1`, for which the half-life turned out to be 7.2 min in series [1] and 15.6 min in series [3]. In [2], this compound had a pKi of 7.09.

As to `O=C1COc2ccc(NC(=O)C3CCN(c4ccccc4C(F)(F)F)CC3)cc2N1`, the pKi in series [2] is 7.17.

As for `O=C1COc2cc(NC(=O)C3CCN(c4cc(F)c(F)c(F)c4)CC3)ccc2N1`, the inhibition in series [5] came out at 55%.

On to `O=C1COc2ccc(NC(=O)C3CCN(c4cc(F)c(F)c(F)c4)CC3)cc2N1`, for which the half-life in [1] worked out at 63.8 min; in series [3], 58.9 min. For the same compound, the pKi in [2] was 7.31. In addition, the pIC50 in [4] was 7.23.

Take `O=C(O)CC1Oc2ccc(NC(=O)C3CCN(c4cc(F)c(F)c(F)c4)CC3)cc2NC1=O` (stereo not drawn): the inhibition in series [5] amounted to 5%.

For the compound `O=C1COc2ccc(NC(=O)C3CCN(c4ccc(F)c(F)c4)CC3)cc2N1`, the half-life in series [1] turned out to be 15.5 min; in [3] it was 44.3 min.

For `O=C(Nc1ccc2cc[nH]c2c1)C1CCN(c2cccc(C(F)(F)F)c2)CC1`, the pIC50 in series [4] was less than 5.05.

In turn, `CC(C)(C)c1ccc(N2CCC(C(=O)Nc3ccc4c(c3)NC(=O)CO4)CC2)cc1` showed a pKi in series [2] of 6.85.
